# Reference: ChEMBL document CHEMBL1140876, “Synthesis and antibacterial property of quinolines with potent DNA gyrase activity” (2009)
# Activity calls are given as the source filed them. No cut-off for these calls is given here.
# Experiments:
# Staphylococcus aureus [1] = assay: Antimicrobial activity against Staphylococcus aureus at 10 ug after 24 hrs by disk diffusion method; type: functional; details: read-out: IZ
# Summary of the method: (§1)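 Inoculum made in 0.85% saline against McFarland standard, swabbed evenly onto nutrient agar; sterile filter-paper discs set equidistant and loaded with equal volumes of drug at varying amounts; zone of inhibition measured after 24 h at 37 °C; ciprofloxacin reference.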
# Salmonella typhimurium [2] = assay: Antimicrobial activity against Salmonella Typhimurium at 15 ug after 24 hrs by disk diffusion method; type: functional, Salmonella enterica subsp. enterica serovar Typhimurium; details: Salmonella enterica, read-out: IZ; summary of the method: as §1
# Klebsiella pneumoniae [3] = assay: Antimicrobial activity against Klebsiella pneumoniae by broth microdilution assay; type: functional
# Summary of the method: (§2)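 Broth microdilution per NCCLS 1997 in 96-well plate; final inoculum 10^5 cfu/mL; incubated 35.7 °C in air 18–20 h; MIC read as lowest concentration with no visible growth.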
# Klebsiella pneumoniae [4] = assay: Antimicrobial activity against Klebsiella pneumoniae at 5 ug after 24 hrs by disk diffusion method; type: functional; details: read-out: IZ; summary of the method: as §1
# Salmonella typhimurium [5] = assay: Antimicrobial activity against Salmonella Typhimurium at 10 ug after 24 hrs by disk diffusion method; type: functional, Salmonella enterica subsp. enterica serovar Typhimurium; details: Salmonella enterica, read-out: IZ; summary of the method: as §1
# Staphylococcus aureus [6] = assay: Antimicrobial activity against Staphylococcus aureus at 15 ug after 24 hrs by disk diffusion method; type: functional; details: read-out: IZ; summary of the method: as §1
# Pseudomonas aeruginosa [7] = assay: Antimicrobial activity against Pseudomonas aeruginosa at 25 ug after 24 hrs by disk diffusion method; type: functional; details: read-out: IZ; summary of the method: as §1
# Escherichia coli [8] = assay: Antimicrobial activity against Escherichia coli at 25 ug after 24 hrs by disk diffusion method; type: functional; details: read-out: IZ; summary of the method: as §1
# Escherichia coli [9] = assay: Antimicrobial activity against Escherichia coli at 5 ug after 24 hrs by disk diffusion method; type: functional; details: read-out: IZ; summary of the method: as §1
# Bacillus subtilis [10] = assay: Antimicrobial activity against Bacillus subtilis by broth microdilution assay; type: functional; summary of the method: as §2
# Pseudomonas aeruginosa [11] = assay: Antimicrobial activity against Pseudomonas aeruginosa at 10 ug after 24 hrs by disk diffusion method; type: functional; details: read-out: IZ; summary of the method: as §1
# Pseudomonas aeruginosa [12] = assay: Antimicrobial activity against Pseudomonas aeruginosa at 5 ug after 24 hrs by disk diffusion method; type: functional; details: read-out: IZ; summary of the method: as §1
# Klebsiella pneumoniae [13] = assay: Antimicrobial activity against Klebsiella pneumoniae at 10 ug after 24 hrs by disk diffusion method; type: functional; details: read-out: IZ; summary of the method: as §1
# Pseudomonas aeruginosa [14] = assay: Antimicrobial activity against Pseudomonas aeruginosa at 20 ug after 24 hrs by disk diffusion method; type: functional; details: read-out: IZ; summary of the method: as §1
# Salmonella typhimurium [15] = assay: Antimicrobial activity against Salmonella Typhimurium at 20 ug after 24 hrs by disk diffusion method; type: functional, Salmonella enterica subsp. enterica serovar Typhimurium; details: Salmonella enterica, read-out: IZ; summary of the method: as §1
# Pseudomonas aeruginosa [16] = assay: Antimicrobial activity against Pseudomonas aeruginosa by broth microdilution assay; type: functional; summary of the method: as §2
# [17] = Inhibition of DNA gyrase assessed as pBR322 DNA relaxation at 1 uM
# Summary of the method: (§3)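 Relaxation without ATP: gyrase (60 nM) with supercoiled pBR322 DNA (6 nM) and drug at […] for 1 h at 37 °C; relaxation judged by gel. Ciprofloxacin, novobiocin and nalidixic acid comparators.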
# [18] = Inhibition of DNA gyrase assessed as conversion of relaxed pBR322 to supercoiled form
# Summary of the method: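 Supercoiling in 15 µL reactions: gyrase assay buffer, 150 ng relaxed pBR322, 2–3 µL purified DNA gyrase, 3 h at 37 °C (E. coli); stopped with 50% glycerol/0.25% bromophenol blue; 1% agarose in 1× TBE pH 8.3, 90 V 3 h; ethidium bromide stain; supercoiled band brightness by densitometry. Ciprofloxacin comparator.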
# Klebsiella pneumoniae [19] = assay: Antimicrobial activity against Klebsiella pneumoniae at 25 ug after 24 hrs by disk diffusion method; type: functional; details: read-out: IZ; summary of the method: as §1
# Escherichia coli [20] = assay: Antimicrobial activity against Escherichia coli at 10 ug after 24 hrs by disk diffusion method; type: functional; details: read-out: IZ; summary of the method: as §1
# Bacillus subtilis [21] = assay: Antimicrobial activity against Bacillus subtilis at 15 ug after 24 hrs by disk diffusion method; type: functional; details: read-out: IZ; summary of the method: as §1
# Salmonella typhimurium [22] = assay: Antimicrobial activity against Salmonella Typhimurium at 25 ug after 24 hrs by disk diffusion method; type: functional, Salmonella enterica subsp. enterica serovar Typhimurium; details: Salmonella enterica, read-out: IZ; summary of the method: as §1
# Bacillus subtilis [23] = assay: Antimicrobial activity against Bacillus subtilis at 25 ug after 24 hrs by disk diffusion method; type: functional; details: read-out: IZ; summary of the method: as §1
# Staphylococcus aureus [24] = assay: Antimicrobial activity against Staphylococcus aureus by broth microdilution assay; type: functional; summary of the method: as §2
# Escherichia coli [25] = assay: Antimicrobial activity against Escherichia coli at 20 ug after 24 hrs by disk diffusion method; type: functional; details: read-out: IZ; summary of the method: as §1
# Klebsiella pneumoniae [26] = assay: Antimicrobial activity against Klebsiella pneumoniae at 20 ug after 24 hrs by disk diffusion method; type: functional; details: read-out: IZ; summary of the method: as §1
# Pseudomonas aeruginosa [27] = assay: Antimicrobial activity against Pseudomonas aeruginosa at 15 ug after 24 hrs by disk diffusion method; type: functional; details: read-out: IZ; summary of the method: as §1
# Salmonella typhi = assay: Antimicrobial activity against Salmonella typhi by broth microdilution assay; type: functional, Salmonella enterica subsp. enterica serovar Typhi; details: Salmonella enterica
# Summary of the method: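 Broth microdilution in 96-well plates following the NCCLS 1997 protocol. Final inoculum was 10^5 cfu/mL, with a control organism run alongside. Plates were incubated at 35.7 °C in air for 18–20 h. MIC is the lowest concentration with no visible growth.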
# Staphylococcus aureus [28] = assay: Antimicrobial activity against Staphylococcus aureus at 25 ug after 24 hrs by disk diffusion method; type: functional; details: read-out: IZ; summary of the method: as §1
# Klebsiella pneumoniae [29] = assay: Antimicrobial activity against Klebsiella pneumoniae at 15 ug after 24 hrs by disk diffusion method; type: functional; details: read-out: IZ; summary of the method: as §1
# Escherichia coli [30] = assay: Antimicrobial activity against Escherichia coli by broth microdilution assay; type: functional; summary of the method: as §2
# Escherichia coli [31] = assay: Antimicrobial activity against Escherichia coli at 15 ug after 24 hrs by disk diffusion method; type: functional; details: read-out: IZ; summary of the method: as §1
# Salmonella typhimurium [32] = assay: Antimicrobial activity against Salmonella Typhimurium at 5 ug after 24 hrs by disk diffusion method; type: functional, Salmonella enterica subsp. enterica serovar Typhimurium; details: Salmonella enterica, read-out: IZ; summary of the method: as §1
# Escherichia coli [33] = assay: Inhibition of DNA gyrase gene expression in Escherichia coli assessed as decrease in band intensity by RT-PCR amplification
# Summary of the method: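 E. coli treated with drug; total RNA from cells sampled up to 24 h; 2 µg RNA to cDNA with MMLV reverse transcriptase; gyrase gene PCR (94 °C 4 min initial denaturation, 72 °C 7 min final extension); products on agarose gel, band intensity normalized to GAPDH; untreated cells as negative control.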
# Staphylococcus aureus [34] = assay: Antimicrobial activity against Staphylococcus aureus at 5 ug after 24 hrs by disk diffusion method; type: functional; details: read-out: IZ; summary of the method: as §1
# Staphylococcus aureus [35] = assay: Antimicrobial activity against Staphylococcus aureus at 20 ug after 24 hrs by disk diffusion method; type: functional; details: read-out: IZ; summary of the method: as §1
# Bacillus subtilis [36] = assay: Antimicrobial activity against Bacillus subtilis at 20 ug after 24 hrs by disk diffusion method; type: functional; details: read-out: IZ; summary of the method: as §1
# [37] = Inhibition of DNA gyrase assessed as pBR322 DNA relaxation at 5 uM; summary of the method: as §3
smiles,measurement,setting,value
Cn1c(=O)c2cc3n(c2n(C)c1=O)CC1C3Nc2ccc(Cl)cc2C1(C)C (centres undefined),zone of inhibition at 10 µg/disc,Staphylococcus aureus [1],24 mm
same,zone of inhibition at 15 µg/disc,Salmonella typhimurium [2],18 mm
same,MIC50,Klebsiella pneumoniae [3],0.125 µg/mL
same,MIC90,Klebsiella pneumoniae [3],2 µg/mL
same,zone of inhibition at 5 µg/disc,Klebsiella pneumoniae [4],20 mm
same,zone of inhibition at 10 µg/disc,Salmonella typhimurium [5],16 mm
same,zone of inhibition at 15 µg/disc,Staphylococcus aureus [6],26 mm
same,zone of inhibition at 25 µg/disc,Pseudomonas aeruginosa [7],23 mm
same,zone of inhibition at 25 µg/disc,Escherichia coli [8],23 mm
same,zone of inhibition at 5 µg/disc,Escherichia coli [9],10 mm
same,MIC50,Bacillus subtilis [10],0.25 µg/mL
same,MIC90,Bacillus subtilis [10],1.2 µg/mL
same,zone of inhibition at 10 µg/disc,Pseudomonas aeruginosa [11],14 mm
same,zone of inhibition at 5 µg/disc,Pseudomonas aeruginosa [12],10 mm
same,zone of inhibition at 10 µg/disc,Klebsiella pneumoniae [13],26 mm
same,zone of inhibition at 20 µg/disc,Pseudomonas aeruginosa [14],20 mm
same,zone of inhibition at 20 µg/disc,Salmonella typhimurium [15],22 mm
same,MIC50,Pseudomonas aeruginosa [16],0.125 µg/mL
same,MIC90,Pseudomonas aeruginosa [16],1 µg/mL
same,Activity,[17],Active
same,Activity,[18],Active
same,zone of inhibition at 25 µg/disc,Klebsiella pneumoniae [19],36 mm
same,zone of inhibition at 10 µg/disc,Escherichia coli [20],16 mm
same,zone of inhibition at 15 µg/disc,Bacillus subtilis [21],6 mm
same,zone of inhibition at 25 µg/disc,Salmonella typhimurium [22],24 mm
same,zone of inhibition at 25 µg/disc,Bacillus subtilis [23],9 mm
same,MIC50,Staphylococcus aureus [24],0.25 µg/mL
same,zone of inhibition at 20 µg/disc,Escherichia coli [25],20 mm
same,zone of inhibition at 20 µg/disc,Klebsiella pneumoniae [26],34 mm
same,zone of inhibition at 15 µg/disc,Pseudomonas aeruginosa [27],16 mm
same,MIC50,Salmonella typhi,0.09 µg/mL
same,MIC90,Salmonella typhi,0.15 µg/mL
same,zone of inhibition at 25 µg/disc,Staphylococcus aureus [28],36 mm
same,zone of inhibition at 15 µg/disc,Klebsiella pneumoniae [29],30 mm
same,MIC50,Escherichia coli [30],0.06 µg/mL
same,MIC90,Escherichia coli [30],0.25 µg/mL
same,zone of inhibition at 15 µg/disc,Escherichia coli [31],18 mm
same,zone of inhibition at 5 µg/disc,Salmonella typhimurium [32],10 mm
same,Activity,Escherichia coli [33],Active
same,zone of inhibition at 5 µg/disc,Staphylococcus aureus [34],20 mm
same,zone of inhibition at 20 µg/disc,Staphylococcus aureus [35],30 mm
same,zone of inhibition at 20 µg/disc,Bacillus subtilis [36],7 mm
O=C1c2ccccc2C(=O)C12Nc1ccc(Br)cc1[C@H]1OCCC[C@H]12,zone of inhibition at 10 µg/disc,Staphylococcus aureus [1],9 mm
same,zone of inhibition at 15 µg/disc,Salmonella typhimurium [2],13 mm
same,MIC50,Klebsiella pneumoniae [3],0.25 µg/mL
same,MIC90,Klebsiella pneumoniae [3],4 µg/mL
same,zone of inhibition at 5 µg/disc,Klebsiella pneumoniae [4],8 mm
same,zone of inhibition at 10 µg/disc,Salmonella typhimurium [5],10 mm
same,zone of inhibition at 15 µg/disc,Staphylococcus aureus [6],10 mm
same,zone of inhibition at 25 µg/disc,Pseudomonas aeruginosa [7],23 mm
same,zone of inhibition at 25 µg/disc,Escherichia coli [8],13 mm
same,zone of inhibition at 5 µg/disc,Escherichia coli [9],8 mm
same,MIC50,Bacillus subtilis [10],5 µg/mL
same,MIC90,Bacillus subtilis [10],5 µg/mL
same,zone of inhibition at 10 µg/disc,Pseudomonas aeruginosa [11],14 mm
same,zone of inhibition at 5 µg/disc,Pseudomonas aeruginosa [12],10 mm
same,zone of inhibition at 10 µg/disc,Klebsiella pneumoniae [13],10 mm
same,zone of inhibition at 20 µg/disc,Pseudomonas aeruginosa [14],20 mm
same,Activity,[37],inactive
same,zone of inhibition at 20 µg/disc,Salmonella typhimurium [15],14 mm
same,MIC50,Pseudomonas aeruginosa [16],1 µg/mL
same,MIC90,Pseudomonas aeruginosa [16],8 µg/mL
same,Activity,[18],Active
same,zone of inhibition at 25 µg/disc,Klebsiella pneumoniae [19],16 mm
same,zone of inhibition at 10 µg/disc,Escherichia coli [20],9 mm
same,zone of inhibition at 15 µg/disc,Bacillus subtilis [21],8 mm
same,zone of inhibition at 25 µg/disc,Salmonella typhimurium [22],16 mm
same,zone of inhibition at 25 µg/disc,Bacillus subtilis [23],10 mm
same,MIC50,Staphylococcus aureus [24],64 µg/mL
same,MIC90,Staphylococcus aureus [24],64 µg/mL
same,zone of inhibition at 20 µg/disc,Escherichia coli [25],12 mm
same,zone of inhibition at 20 µg/disc,Klebsiella pneumoniae [26],14 mm
same,zone of inhibition at 15 µg/disc,Pseudomonas aeruginosa [27],16 mm
same,MIC50,Salmonella typhi,1.64 µg/mL
same,MIC90,Salmonella typhi,2.5 µg/mL
same,zone of inhibition at 25 µg/disc,Staphylococcus aureus [28],14 mm
same,zone of inhibition at 15 µg/disc,Klebsiella pneumoniae [29],13 mm
same,MIC50,Escherichia coli [30],2 µg/mL
same,MIC90,Escherichia coli [30],4 µg/mL
same,zone of inhibition at 15 µg/disc,Escherichia coli [31],10 mm
same,zone of inhibition at 5 µg/disc,Salmonella typhimurium [32],8 mm
same,zone of inhibition at 5 µg/disc,Staphylococcus aureus [34],8 mm
same,zone of inhibition at 20 µg/disc,Staphylococcus aureus [35],12 mm
same,zone of inhibition at 20 µg/disc,Bacillus subtilis [36],9 mm
